Laboratory results published in ChEMBL document CHEMBL1157150, “Synthesis, structure and antibacterial activity of novel 1-(5-substituted-3-substituted-4,5-dihydropyrazol-1-yl)ethanone oxime ester derivatives” (Bioorg Med Chem, 2008).
Converted amounts (≈) assume the structure as drawn. The source made the active and inactive calls. The rule behind the calls is not given here.

Columns and labels:
[1] = system: Pseudomonas fluorescens; test: Antibacterial activity against Pseudomonas fluorescens ATCC 13525; assay type: functional
[2] = system: Pseudomonas aeruginosa; test: Antibacterial activity against Pseudomonas aeruginosa ATCC 13525; assay type: functional, organism-based
Procedure, shortened: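 Broth microdilution in MH medium with an inoculum of about 10⁵ cfu/mL. Compounds were serially diluted from a DMSO stock and incubated 24 h at 37 °C. MIC was read visually, then confirmed colorimetrically: MTT (2 mg/mL in PBS, pH 7.4) was added for 4–5 h at room temperature, the dye was extracted with isopropanol/5% 1 mol/L HCl for 12 h, and OD was read at 550 nm.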

[3] = Inhibition of Escherichia coli DNA gyrase supercoiling activity
[4] = system: Bacillus subtilis; test: microbe, parasite or virus in culture; assay type: functional; details: ATCC 6633
[5] = system: Escherichia coli; test: Antibacterial activity against Escherichia coli ATCC 35218; assay type: functional
[6] = system: Staphylococcus aureus; test: Antibacterial activity against Staphylococcus aureus ATCC 6538; assay type: functional

SMILES	MIC [1]	Activity [2]	IC50 [3]	MIC [4]	MIC [5]	MIC [6]
CCC(=O)O/N=C(/C)N1N=C(C)CC1c1ccccc1OCc1ccc(F)cc1 (stereo not given)	50 µg/mL (≈ 126 µM)	Active	> 125 µg/mL	50 µg/mL (≈ 126 µM)	50 µg/mL (≈ 126 µM)	50 µg/mL (≈ 126 µM)
COC1CC(c2ccccc2)=NN1/C(C)=N\OC(=O)c1ccc(C(F)(F)F)cc1 (stereo not given)	1.56 µg/mL (≈ 3.85 µM)	–	0.25 µg/mL (≈ 0.617 µM)	1.56 µg/mL (≈ 3.85 µM)	3.12 µg/mL (≈ 7.71 µM)	1.56 µg/mL (≈ 3.85 µM)
C/C(=N/OC(=O)/C=C/c1ccccc1)N1N=C(c2ccc(Cl)cc2Cl)CC1c1ccc(C(F)(F)F)cc1 (stereo not given)	3.12 µg/mL (≈ 5.72 µM)	Active	–	1.56 µg/mL (≈ 2.86 µM)	12.5 µg/mL (≈ 22.9 µM)	6.25 µg/mL (≈ 11.4 µM)
CC1=NN(/C(C)=N\OC(=O)c2ccc(Cl)cc2Cl)C(c2ccc(OCc3ccc(F)cc3)cc2)C1 (stereo not given)	50 µg/mL (≈ 97.2 µM)	Active	–	12.5 µg/mL (≈ 24.3 µM)	12.5 µg/mL (≈ 24.3 µM)	12.5 µg/mL (≈ 24.3 µM)
C/C(=N/OC(=O)c1ccc(C(F)(F)F)cc1)N1N=C(c2ccc(Cl)cc2Cl)CC1c1ccc(C(F)(F)F)cc1 (stereo not given)	50 µg/mL (≈ 85 µM)	Active	–	25 µg/mL (≈ 42.5 µM)	50 µg/mL (≈ 85 µM)	50 µg/mL (≈ 85 µM)
COC1CC(c2ccccc2)=NN1/C(C)=N\OC(=O)c1ccco1 (stereo not given)	1.56 µg/mL (≈ 4.77 µM)	–	0.25 µg/mL (≈ 0.764 µM)	0.78 µg/mL (≈ 2.38 µM)	3.12 µg/mL (≈ 9.55 µM)	3.12 µg/mL (≈ 9.55 µM)
CC1=NN(/C(C)=N\OC(=O)/C=C/c2ccccc2)C(c2ccc(OCc3ccc(F)cc3)cc2)C1 (stereo not given)	12.5 µg/mL (≈ 26.5 µM)	Active	–	12.5 µg/mL (≈ 26.5 µM)	12.5 µg/mL (≈ 26.5 µM)	12.5 µg/mL (≈ 26.5 µM)
C/C(=N/OC(=O)c1ccccc1F)N1N=C(c2ccc(Cl)cc2Cl)CC1c1ccc(C(F)(F)F)cc1 (stereo not given)	12.5 µg/mL (≈ 23.2 µM)	Active	–	12.5 µg/mL (≈ 23.2 µM)	50 µg/mL (≈ 92.9 µM)	50 µg/mL (≈ 92.9 µM)
CC1=NN(/C(C)=N\OC(=O)c2ccccc2F)C(c2ccc(OCc3ccc(F)cc3)cc2)C1 (stereo not given)	25 µg/mL (≈ 53.9 µM)	Active	–	25 µg/mL (≈ 53.9 µM)	50 µg/mL (≈ 108 µM)	50 µg/mL (≈ 108 µM)
CC1=NN(/C(C)=N\OC(=O)c2ccc(C(F)(F)F)cc2)C(c2ccccc2OCc2ccc(F)cc2)C1 (stereo not given)	50 µg/mL (≈ 97.4 µM)	Active	–	50 µg/mL (≈ 97.4 µM)	50 µg/mL (≈ 97.4 µM)	50 µg/mL (≈ 97.4 µM)
C=CC(=O)O/N=C(/C)N1N=C(C)CC1c1ccc(OCc2ccc(F)cc2)cc1 (stereo not given)	50 µg/mL (≈ 126 µM)	Active	–	12.5 µg/mL (≈ 31.6 µM)	25 µg/mL (≈ 63.2 µM)	50 µg/mL (≈ 126 µM)
C/C(=N/OC(=O)/C=C/c1ccccc1)N1N=C(c2ccc(Cl)cc2Cl)CC1c1ccccc1F (stereo not given)	3.12 µg/mL (≈ 6.3 µM)	Active	–	6.25 µg/mL (≈ 12.6 µM)	6.25 µg/mL (≈ 12.6 µM)	50 µg/mL (≈ 101 µM)
C/C(=N/OC(=O)c1ccccc1[N+](=O)[O-])N1N=C(c2ccc(Cl)cc2Cl)CC1c1ccc(C(F)(F)F)cc1 (stereo not given)	50 µg/mL (≈ 88.4 µM)	Active	–	50 µg/mL (≈ 88.4 µM)	50 µg/mL (≈ 88.4 µM)	50 µg/mL (≈ 88.4 µM)
C/C(=N/OC(=O)c1ccccc1C)N1N=C(c2ccc(Cl)cc2Cl)CC1c1ccc(C(F)(F)F)cc1 (stereo not given)	50 µg/mL (≈ 93.6 µM)	Active	–	50 µg/mL (≈ 93.6 µM)	50 µg/mL (≈ 93.6 µM)	50 µg/mL (≈ 93.6 µM)
CCC(=O)O/N=C(/C)N1N=C(c2ccccc2)CC1OC (stereo not given)	12.5 µg/mL (≈ 43.2 µM)	–	–	12.5 µg/mL (≈ 43.2 µM)	12.5 µg/mL (≈ 43.2 µM)	25 µg/mL (≈ 86.4 µM)
C=CC(=O)O/N=C(/C)N1N=C(c2ccc(Cl)cc2Cl)CC1c1ccc(C(F)(F)F)cc1 (stereo not given)	12.5 µg/mL (≈ 26.6 µM)	Active	–	3.12 µg/mL (≈ 6.65 µM)	6.25 µg/mL (≈ 13.3 µM)	12.5 µg/mL (≈ 26.6 µM)
C/C(=N/OC(=O)c1ccco1)N1N=C(c2ccc(Cl)cc2Cl)CC1c1ccccc1F (stereo not given)	6.25 µg/mL (≈ 13.6 µM)	Active	1 µg/mL (≈ 2.17 µM)	3.12 µg/mL (≈ 6.79 µM)	1.56 µg/mL (≈ 3.39 µM)	1.56 µg/mL (≈ 3.39 µM)
C=CC(=O)O/N=C(/C)N1N=C(c2ccc(Cl)cc2Cl)CC1c1ccccc1F (stereo not given)	12.5 µg/mL (≈ 29.7 µM)	Active	100 µg/mL (≈ 238 µM)	3.12 µg/mL (≈ 7.44 µM)	3.12 µg/mL (≈ 7.44 µM)	3.12 µg/mL (≈ 7.44 µM)
CCCC(=O)O/N=C(/C)N1N=C(C)CC1c1ccccc1OCc1ccc(F)cc1 (stereo not given)	50 µg/mL (≈ 122 µM)	Active	–	50 µg/mL (≈ 122 µM)	50 µg/mL (≈ 122 µM)	50 µg/mL (≈ 122 µM)
C/C(=N/OC(=O)c1ccccc1[N+](=O)[O-])N1N=C(c2ccc(Cl)cc2Cl)CC1c1ccccc1F (stereo not given)	50 µg/mL (≈ 97 µM)	Active	–	25 µg/mL (≈ 48.5 µM)	50 µg/mL (≈ 97 µM)	50 µg/mL (≈ 97 µM)
COC1CC(c2ccccc2)=NN1/C(C)=N\OC(=O)c1ccc(Cl)cc1 (stereo not given)	6.25 µg/mL (≈ 16.8 µM)	–	–	3.12 µg/mL (≈ 8.4 µM)	6.25 µg/mL (≈ 16.8 µM)	25 µg/mL (≈ 67.2 µM)
NC[C@H]1O[C@H](O[C@H]2[C@H](O)[C@@H](O[C@H]3O[C@H](CO)[C@@H](O)[C@H](N)[C@H]3O)[C@H](N)C[C@@H]2N)[C@H](O)[C@@H](O)[C@@H]1O [KANAMYCIN]	3.12 µg/mL (≈ 6.45 µM)	–	–	0.39 µg/mL (≈ 0.805 µM)	1.56 µg/mL (≈ 3.22 µM)	3.12 µg/mL (≈ 6.45 µM)
